An excerpt weighted towards active compounds, which were near 5.1% of everything screened.
NF-kB expr up: activators of NF-kB expression in neurons, primary screen, cell-based, HTS; hit rate 1.6% among 190,000; fold change at 12.5 µM; human neuronal cells, NF-kB reporter expression; stronger effect = higher value; in the data active means fold change above about 3.3
STAT3 act: IL-6 driven STAT3 reporter potentiators, primary screen, U3A cells, luciferase, luminescence, MLSCN library | IL-6 STAT3-luciferase reporter; 100% = signal with IL-6 EC80 alone | activation (% of control), % at 5.6 µM | hit rate 0.91% among 190,000;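 active means activation above the screen-wide mean of compound activation plus 3 SD, cut at about 130% in these data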
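Assay system – human STAT1-deficient U3A cells with stable STAT3-luciferase reporter · Also added – IL-6 (33 ng/mL) · Schedule – compound 1 h, then IL-6 6 h at 37 °C · Technique – reporter luminescence signal · Evaluation – % activation versus median of IL-6-stimulated wells · Benchmarks – IL-6-only wells as 100% reference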
STAT1 blocker: STAT1 signaling inhibitors, primary screen, cell-based, HTS, luciferase reporter; hit rate 0.35% among 200,000; NIH 3T3 STAT1-luciferase reporter, IFN-gamma, luminescence; inhibition, % at 5.5 µM; AID 920, 2007;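 active means inhibition above a set limit, the mean inhibition across all tested compounds plus 3 SD, cut at about 34% in these data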
STAT3 blocker: IL-6 driven STAT3 reporter inhibitors, primary screen, U3A cells, luciferase, luminescence, MLSCN library; AID 862, 2007; hit rate 0.89% among 190,000; inhibition, % at 5.5 µM; IL-6 STAT3-luciferase reporter; host cell line lacks STAT1;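 active means inhibition above the mean inhibition across all screened compounds plus 3 SD, cut at about 44% in these data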
STAT1 activator: STAT1 signaling activators, primary screen, cell-based, HTS, luciferase reporter; NIH 3T3 STAT1-luciferase reporter, IFN-gamma, luminescence; 100% = IFN-gamma alone, no compound; activation (% of control), % at 5.5 µM; hit rate 2.6% among 200,000;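 active means activation above the screen-wide mean activation plus 3 SD, cut at about 130% in these data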
APP 5'UTR act: activators of APP 5'UTR luciferase reporter, primary screen, SH-SY5Y cells | SH-SY5Y APP 5'UTR luciferase reporter, luminescence; zero percent = DMSO vehicle wells | hit rate 1% among 190,000 | activation, % at 2 µM | AID 1276, 2008;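 active means activation above a set limit, based on mean plus 3 SD of controls, cut at about 140% in these data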
STAT1 act conf: STAT1 signaling activators, confirmation, cell-based, HTS, luciferase reporter; shares compounds with STAT1 activator; NIH 3T3 STAT1-luciferase reporter, IFN-gamma potentiation, luminescence; 100% = IFN-gamma EC80 alone, no compound; activation (% of control), % at 5.7 µM; hit rate 97% among 1,200;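 active means activation above a set limit carried over from the earlier primary STAT1 screen, cut at about 140% in these data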
NFkB act STAT1ct: NF-kB reporter activators, TNF-alpha stimulated, counter-screen for STAT1 activator project, cell-based, HEK293T, luciferase luminescence | activation (% of control), % at 5.7 µM | hit rate 43% among 1,200 | shares compounds with STAT1 activator | 100% = TNF-alpha with vehicle only;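 active means activation above the mean of solvent-only control wells plus 3 SD, set per campaign, cut at about 130% in these data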;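 further: TNF-alpha given at a submaximal dose yielding about 80% of full reporter signal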
STAT3 act STAT1c: STAT3 reporter activation by STAT1 hits, confirmation, counter-screen for STAT1 activator project, U3A cells, luciferase, luminescence | shares compounds with STAT1 activator | IL-6; cells lack STAT1; 100 = IL-6 alone, no compound effect | activation (% of control), % at 5.7 µM | hit rate 46% among 1,200 | AID 1316, 2008;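 active means activation above the solvent-only control well mean plus 3 SD, set per plate batch, cut at about 110% in these data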;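 further: higher means more STAT3 reporter activation so hits are non-selective activators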
Hits are given with their value; n = inactive; x = no result given.

SMILES	NF-kB expr up	STAT3 act	STAT1 blocker	STAT3 blocker	STAT1 activator	APP 5'UTR act	STAT1 act conf	NFkB act STAT1ct	STAT3 act STAT1c
Cc1ccc(C)c(NC(=S)N(C)CCO)c1	n	n	n	n	n	n	x	x	x
Cc1ccc(N(CN2C(=O)c3ccccc3C2=O)C(=O)c2ccc([N+](=O)[O-])cc2[N+](=O)[O-])cc1	n	n	n	n	n	n	x	x	x
COc1ccc2nc(SCC(N)=O)[nH]c2c1	n	n	n	n	n	n	x	x	x
CCCn1c(C)cc(C(=O)COC(=O)CN=C2NS(=O)(=O)c3ccccc32)c1C	n	n	n	n	n	n	x	x	x
O=C(N/N=C/c1cn(-c2ccccc2)nc1-c1cc2ccccc2o1)c1c[nH]c2ccccc12	x	n	n	n	186.6	186.8	198.7	134.6	n
CC(=O)NNc1nc(-c2ccccc2)cs1	n	n	n	n	n	n	x	x	x
CC(=O)NC12CC3CC(C1)CC(C(=O)OCC(=O)c1ccc4c(c1)OCCO4)(C3)C2	n	n	n	n	161	156	212	n	124
CN(/N=C/c1ccc2c(c1)OCO2)c1ccccc1	n	n	n	n	155	n	180	139	n
O=C1CNC(=S)N1c1nc(-c2ccccc2)cs1	n	n	n	n	154	n	188	n	115
Cc1ccc(C(=O)N2CCc3ccccc32)o1	n	n	n	n	164.7	158.6	183.5	n	n
COc1ccc2cc3c(N)c(C(=O)N4CCCC4)sc3nc2c1	n	n	n	n	157	n	n	n	n
COC(C(=O)Nc1ccc(S(=O)(=O)Nc2cccc3ccccc23)cc1)c1ccccc1 (stereo unspecified)	n	n	n	n	n	n	x	x	x
Brc1cc2c(cc1/C=N/Nc1nc(N3CCOCC3)nc(N3CCOCC3)n1)OCO2	n	n	n	n	n	n	x	x	x
C=CCn1c(C)cc(C(=O)CSc2nc3ccccc3o2)c1C	n	n	n	n	160	n	215	n	n
O=C(c1ccccc1)c1cnc(Nc2ccccc2Cl)s1	7.3	n	n	n	162	174	214	135	113
O=C(N/N=C\c1ccc(-c2ccc([N+](=O)[O-])cc2)o1)C1COc2ccccc2O1 (stereo unspecified)	n	n	n	n	n	n	x	x	x
Cn1c(O)c(C=Nc2ccc(Br)cc2)sc1=O	n	n	n	n	160	165	189	136	n
CCC(=O)Nc1ccc2oc(-c3ccccc3Br)nc2c1	5.65	n	n	n	159.8	n	190.3	138.2	n
C=CCNC(=S)NNC(=O)COc1ccc2cc(Br)ccc2c1	3.4	n	n	n	152	n	152	n	n
COC(=O)c1ccsc1NC(=O)c1ccccc1	n	n	n	n	n	n	x	x	x
COc1ccc(-c2cc3ncc(-c4ccccc4)c(N)n3n2)cc1	n	n	n	n	156.4	225.2	197.5	n	n
CCOc1cccc2cc(-c3csc(NC(=O)CCC(=O)N4CCC(C)CC4)n3)c(=O)oc12	n	n	n	n	n	n	x	x	x
Cc1ccnc(NC(=O)Nc2ccc(F)cc2)c1	4.81	n	n	n	157.8	n	224.4	n	n
CC(C)CN(C(=O)COC(=O)c1c(Cl)ccc(Cl)c1Cl)C1CCS(=O)(=O)C1 (stereo unspecified)	n	n	n	n	n	n	x	x	x

Screening data (PubChem)
